The source made the active and inactive calls. The calls are words filed in the database; no cut-off is given here.
How the values were obtained:
Influenza A virus [1] = test: Antiviral activity against Influenza A virus (H1N1) infected in dog MDCK cells assessed as inhibition of virus-induced cytopathic effect treated 1 hr post infection and measured after 48 hrs by CCK-8 assay; assay type: functional, organism-based
[2] = Hemolytic activity in rabbit red blood cells incubated for 60 mins; assay type: ADME, cell-based, Oryctolagus cuniculus, Erythrocyte; details: red blood cells (erythrocytes)
Procedure, shortened: (§1)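 Fibrinogen-free rabbit blood was mixed with 0.9% saline and centrifuged to give a 2% red cell suspension. Peptide solutions were combined with the suspension, kept 60 min at 37 °C and centrifuged. Supernatant OD600 gave hemolysis, and HC50 is the 50% hemolytic concentration.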

Influenza A virus [3] = test: Antiviral activity against Influenza A virus H5N1 infected in dog MDCK cells assessed as inhibition of virus-induced cytopathic effect treated 1 hr post infection and measured after 48 hrs by CCK-8 assay; assay type: functional, organism-based
[4] = Inhibition of Influenza A virus (H1N1) neuraminidase using 4-MU-NANA as substrate preincubated for 1 hr followed by substrate addition and measured after 18 hrs by fluorescence method
Procedure, shortened: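 Peptide dilutions were preincubated with diluted H1N1 virus for 1 h at 37 °C. 4-MU-NANA was then added and reactions ran 18 h at 37 °C. Released 4-methylumbelliferone was read by fluorescence (Ex 355/Em 460). IC50 is the peptide concentration reducing neuraminidase activity by 50%.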

[5] = Binding affinity to influenza neuraminidase incubated for 2 hrs by ELISA; design: species or system Influenza A virus
Procedure, shortened: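 His-tagged neuraminidase expressed in E. coli BL21 and Ni-affinity purified was immobilised and blocked with BSA. Biotinylated peptides at varied concentrations were bound at 37 °C for 2 h, followed by streptavidin-HRP for 1 h and HRP substrate for 15 min, then OD450. Kd came from fitting background-subtracted absorbance against peptide concentration.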

Erythrocyte = test: Hemolytic activity in rabbit red blood cells at 100 uM incubated for 60 mins; assay type: ADME, cell-based, Oryctolagus cuniculus; details: 1 h; procedure, shortened: as §1
[6] = Drug uptake in human HEK293T cells at 2 uM incubated for 12 hrs by HPLC analysis; assay type: ADME, cell-based; details: hek-293t
Procedure, shortened: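 HEK 293T cells were exposed to peptide at 2 μM for 12 h, washed twice with PBS and lysed; proteins were precipitated. Peptide was read by HPLC on a C18 column with 0.1% TFA in water and 0.1% TFA in 80% acetonitrile, gradient 14–34% B over 0–20 min, 1 mL min−1.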

[7] = Drug uptake in human HEK293T cells at 2 uM measured upto 12 hrs by using rhodamine-labeled peptide by DAPI staining based laser scanning confocal microscopic analysis; assay type: ADME, cell-based; details: hek-293t
Procedure, shortened: (§2)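 HEK 293T cells were given rhodamine-labelled peptides at 2 μM and sampled at 2, 4, 8 and 12 h. Cells were PBS-washed, fixed in 4% paraformaldehyde and DAPI-stained, then examined by laser scanning confocal microscopy and by FACS.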

HEK-293T = test: Cytotoxicity against human HEK293T cells at 50 uM incubated for 48 hrs by CCK-8 assay; assay type: cell-based
Procedure, shortened: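 HEK 293T cells were seeded at 5000 per well in DMEM with 10% FBS. Peptides were added at 0.78 to 50 μM for 48 h, and viability was read by CCK-8.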

Influenza A virus [8] = test: Antiviral activity against Influenza A virus (H1N1) infected in BALB/c mouse assessed as reduction in lung index at 1 mg/kg/day, iv administered for 7 days and measured after 15 days; assay type: functional, organism-based; details: time 7.0 day
Influenza A virus [9] = test: Antiviral activity against Influenza A virus (H1N1) infected in BALB/c mouse assessed as decrease in INFgamma expression at 1 mg/kg/day, iv measured on day 2 and day 4 by ELISA; assay type: functional, organism-based; details: time 2-4 day
Procedure, shortened: (§3)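 Balb/c mice were infected with H1N1 and treated iv once daily for seven days (peptide 1 mg kg−1 per day, starting 4 h post-inoculation), with PBS control and healthy groups. Serum was taken on days 2 and 4 post-inoculation. TNF-α, IL-6 and IFN-γ were measured by ELISA at A450. n = 6; Student's t test against the normal group.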

[10] = […] assessed as compound remaining after 18 hrs by RP-HPLC analysis; assay type: ADME, cell-free; details: human, plasma
Influenza A virus [11] = test: Antiviral activity against Influenza A virus (H1N1) infected in BALB/c mouse assessed as recovery of normal body weight at 1 mg/kg/day, iv measured after 6 days; assay type: functional, organism-based; details: time 6.0 day
Procedure, shortened: (§4)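 Six-week-old male Balb/c mice, randomised into normal, PBS control and treated groups. Dosing began 4 h after H1N1 inoculation: peptide at 1 mg kg−1 per day or oseltamivir carboxylate at 50 mg kg−1 per day, iv once daily for seven days. Body weight and mortality were followed for 15 consecutive days; n = 6.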

[12] = Drug uptake in human HEK293T cells at 2 uM measured upto 12 hrs by using rhodamine-labeled peptide by flow cytometric analysis; assay type: ADME, cell-based; details: hek-293t; procedure, shortened: as §2
Influenza A virus [13] = test: Antiviral activity against Influenza A virus (H1N1) infected in BALB/c mouse assessed as decrease in TNF-alpha expression at 1 mg/kg/day, iv measured on day 2 and day 4 by ELISA; assay type: functional, organism-based; details: time 2-4 day; procedure, shortened: as §3
Influenza A virus [14] = test: Antiviral activity against Influenza A virus (H1N1) infected in BALB/c mouse assessed as decrease in IL6 expression at 1 mg/kg/day, iv measured on day 2 and day 4 by ELISA; assay type: functional, organism-based; details: time 2-4 day; procedure, shortened: as §3
Influenza A virus [15] = test: Antiviral activity against Influenza A virus (H1N1) infected in BALB/c mouse assessed as animal survival rate at 50 mg/kg/day, iv administered for 7 days and monitored for 15 days relative to control; assay type: functional; details: time 7 day; procedure, shortened: as §4
Influenza A virus [16] = test: Antiviral activity against Influenza A virus (H1N1) infected in BALB/c mouse assessed as animal survival rate at 1 mg/kg/day, iv administered for 7 days and monitored for 15 days relative to control; assay type: functional; details: time 7 day; procedure, shortened: as §4
Influenza A virus (H1N1) = test: Inhibition of Influenza A virus (H1N1) neuraminidase at 25 uM using 4-MU-NANA as substrate after 60 mins by fluorescence method relative to control
Procedure, shortened: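 Time-course format: neuraminidase incubated with peptide (25 μM) in the presence of 4-MU-NANA substrate for up to 180 min. Fluorescence intensity read at successive time points and expressed as inhibition ratio. Mean ± SD, n = 6.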

C[C@H](NC(=O)[C@@H]1CCCN1C(=O)[C@H](CCCCN)NC(=O)[C@@H](CCCNC(=N)N)NC(=O)[C@H](Cc1c[nH]cn1)NC(=O)CN)C(=O)N[C@@H](CCC(N)=O)C(=O)N1CCC[C@H]1C(=O)O
IC50 (Influenza A virus [1]): 28.4 µM | HC50 at 1 h [2]: 25 µM | IC50 (Influenza A virus [3]): 31.3 µM | IC50 [4]: < 25 µM

C[C@H](NC(=O)[C@@H](NC(=O)[C@H](CCCCN)NC(=O)[C@@H](Cc1c[nH]cn1)NC(=O)[C@@H](CC(=O)O)NC(=O)[C@@H](N)CC(=O)O)[C@@H](C)O)C(=O)N[C@@H](Cc1c[nH]cn1)C(=O)N[C@@H](CCC(N)=O)C(=O)O
IC50 (Influenza A virus [1]): 28.4 µM | Kd [5]: 0.0386 µM | HC50 at 1 h [2]: 25 µM | IC50 (Influenza A virus [3]): 48.2 µM

C[C@H](NC(=O)[C@@H]1CCCN1C(=O)[C@H](CCCCN)NC(=O)[C@H](CCCNC(=N)N)NC(=O)[C@@H](Cc1c[nH]c2ccccc12)NC(=O)CN)C(=O)N[C@@H](CCC(N)=O)C(=O)N1CCC[C@H]1C(=O)O
Activity (Erythrocyte): Non-Toxic | Drug uptake [6]: Active | Drug uptake [7]: Active | Activity (HEK-293T): Non-Toxic | IC50 (Influenza A virus [1]): 36 µM | Kd [5]: 0.0277 µM | Activity (Influenza A virus [8]): Active | Activity (Influenza A virus [9]): Active | Stabilty [10]: Stable | HC50 at 1 h [2]: 25 µM | IC50 (Influenza A virus [3]): 27.5 µM | Activity (Influenza A virus [11]): Active | Drug uptake [12]: Active | Activity (Influenza A virus [13]): Active | Activity (Influenza A virus [14]): Active

CCC(CC)O[C@@H]1C=C(C(=O)O)C[C@H](N)[C@H]1NC(C)=O [OSELTAMIVIR CARBOXYLATE]
Activity (Influenza A virus [15]): 100% | IC50 (Influenza A virus [1]): 0.0113 µM | IC50 (Influenza A virus [3]): 0.0056 µM

C[C@H](NC(=O)[C@@H]1CCCN1C(=O)[C@H](CCCCN)NC(=O)[C@H](CCC(=O)O)NC(=O)[C@@H](CCC(=O)O)NC(=O)[C@H](N)CCC(=O)O)C(=O)N[C@@H](CCC(N)=O)C(=O)N1CCC[C@H]1C(=O)O
IC50 (Influenza A virus [1]): 36.1 µM | HC50 at 1 h [2]: 25 µM | IC50 (Influenza A virus [3]): 64.3 µM

CC(C)C[C@H](NC(=O)[C@@H]1CCCN1C(=O)[C@H](CCCNC(=N)N)NC(=O)[C@@H](CCCNC(=N)N)NC(=O)[C@@H](CCCNC(=N)N)NC(=O)[C@H](N)Cc1ccccc1)C(=O)N[C@@H](CCCNC(=N)N)C(=O)N[C@@H](C)C(=O)O
Activity (Erythrocyte): Non-Toxic | Activity (HEK-293T): Non-Toxic | IC50 (Influenza A virus [1]): 22.7 µM | HC50 at 1 h [2]: 25 µM | IC50 (Influenza A virus [3]): 50.2 µM

C[C@H](NC(=O)[C@@H](NC(=O)[C@H](CCCCN)NC(=O)[C@H](Cc1c[nH]cn1)NC(=O)[C@H](Cc1ccccc1)NC(=O)[C@H](CCC(=O)O)NC(=O)[C@H](N)CCCCN)[C@@H](C)O)C(=O)N[C@@H](CCC(N)=O)C(=O)N1CCC[C@H]1C(=O)O
IC50 (Influenza A virus [1]): 16.6 µM | Kd [5]: 0.0286 µM | HC50 at 1 h [2]: 25 µM | IC50 (Influenza A virus [3]): 25.4 µM | IC50 [4]: < 25 µM

C[C@H](NC(=O)[C@@H]1CCCN1C(=O)[C@H](CCCCN)NC(=O)[C@@H](CCCNC(=N)N)NC(=O)[C@@H](CCCNC(=N)N)NC(=O)[C@H](N)CCC(=O)O)C(=O)N[C@@H](CCC(N)=O)C(=O)N1CCC[C@H]1C(=O)O
Activity (Erythrocyte): Non-Toxic | Activity (Influenza A virus [16]): 90% | Drug uptake [6]: Active | Drug uptake [7]: Active | Activity (HEK-293T): Non-Toxic | IC50 (Influenza A virus [1]): 2.26 µM | Kd [5]: 0.011 µM | Activity (Influenza A virus [8]): Active | Activity (Influenza A virus [9]): Active | Stabilty [10]: Stable | HC50 at 1 h [2]: 25 µM | IC50 (Influenza A virus [3]): 1.46 µM | inhibition (Influenza A virus (H1N1)): 100% | Activity (Influenza A virus [11]): Active | IC50 [4]: 4.25 µM | Drug uptake [12]: Active | Activity (Influenza A virus [13]): Active | Activity (Influenza A virus [14]): Active

CC(C)C[C@H](NC(=O)[C@@H](CCCNC(=N)N)NC(=O)[C@H](CCCCN)NC(=O)[C@H](N)Cc1c[nH]c2ccccc12)C(=O)N[C@@H](Cc1c[nH]cn1)C(=O)N[C@@H](Cc1c[nH]cn1)C(=O)N[C@@H](CCCCN)C(=O)N1CCC[C@H]1C(=O)N[C@@H](C)C(=O)O
Activity (Erythrocyte): Non-Toxic | Activity (HEK-293T): Non-Toxic | IC50 (Influenza A virus [1]): 16 µM | Kd [5]: 0.019 µM | HC50 at 1 h [2]: 25 µM | IC50 (Influenza A virus [3]): 17.9 µM | IC50 [4]: < 25 µM

C[C@H](NC(=O)[C@H](CCC(N)=O)NC(=O)[C@H](C)NC(=O)[C@H](Cc1c[nH]cn1)NC(=O)[C@H](CCCCN)NC(=O)[C@H](CCCNC(=N)N)NC(=O)[C@@H](CC(=O)O)NC(=O)[C@H](N)CCC(=O)O)C(=O)O
IC50 (Influenza A virus [1]): 3.08 µM | Kd [5]: 0.0366 µM | HC50 at 1 h [2]: 25 µM | IC50 (Influenza A virus [3]): 3.32 µM | IC50 [4]: < 25 µM

CSCC[C@H](NC(=O)[C@@H](NC(=O)[C@@H](CCCNC(=N)N)NC(=O)[C@@H](Cc1ccccc1)NC(=O)[C@H](N)CCC(=O)O)[C@@H](C)O)C(=O)N[C@H](C(=O)N[C@@H](Cc1c[nH]cn1)C(=O)N1CCC[C@H]1C(=O)N[C@@H](CCCCN)C(=O)O)C(C)C
Activity (Erythrocyte): Non-Toxic | Activity (HEK-293T): Non-Toxic | IC50 (Influenza A virus [1]): 15.7 µM | Kd [5]: 0.0203 µM | HC50 at 1 h [2]: 25 µM | IC50 (Influenza A virus [3]): 23.8 µM

From ChEMBL document CHEMBL4715683, “Discovery and characterization of a novel peptide inhibitor against influenza neuraminidase” (RSC Med Chem, 2020)
